From ChEMBL document CHEMBL1629492 (Eur J Med Chem, 2010) come the findings set out here.

By Ki is commonly meant a measure of affinity in units of concentration, obtained from inhibition or displacement. Lower therefore signals a stronger hold on the target.

The target of experiment [1] is T1, Alpha-1B adrenergic receptor (Homo sapiens, UniProt P35368).
T1 sequence (P35368 whole entry): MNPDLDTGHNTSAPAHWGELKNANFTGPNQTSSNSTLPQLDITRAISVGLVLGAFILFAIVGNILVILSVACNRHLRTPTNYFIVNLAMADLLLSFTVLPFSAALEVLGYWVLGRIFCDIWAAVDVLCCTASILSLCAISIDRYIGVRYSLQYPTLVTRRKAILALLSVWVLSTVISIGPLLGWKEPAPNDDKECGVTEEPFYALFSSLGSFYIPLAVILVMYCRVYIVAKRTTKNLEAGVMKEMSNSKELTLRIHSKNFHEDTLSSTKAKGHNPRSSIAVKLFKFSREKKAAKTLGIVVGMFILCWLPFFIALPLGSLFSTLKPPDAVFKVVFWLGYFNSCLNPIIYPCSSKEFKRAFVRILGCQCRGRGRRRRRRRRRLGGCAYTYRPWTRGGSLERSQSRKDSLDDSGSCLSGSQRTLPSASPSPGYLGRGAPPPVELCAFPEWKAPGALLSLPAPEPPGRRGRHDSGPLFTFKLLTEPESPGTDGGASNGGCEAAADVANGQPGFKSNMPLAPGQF
Briefly: Displacement of [3H]prazosin from human Alpha-1B adrenoceptor expressed in CHO cells. It counts as cell-based. In outline:
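Membranes ([…], as printed) from CHO cells stably expressing the cloned human α1b subtype were incubated with 0.1–0.4 nM [³H]prazosin and competitor (1 pM up to the top concentration) in 50 mM Tris-HCl, pH 7.4, for 30 min at 25 °C. Non-specific binding was defined with phentolamine, and incubations ended by filtration. Ki was derived from IC50 by Cheng–Prusoff. Reported as pKi from 2–3 triplicate experiments.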

The target in experiment [2] is T2, Alpha-1D adrenergic receptor (Homo sapiens, UniProt P25100).
T2 sequence (P25100 whole entry): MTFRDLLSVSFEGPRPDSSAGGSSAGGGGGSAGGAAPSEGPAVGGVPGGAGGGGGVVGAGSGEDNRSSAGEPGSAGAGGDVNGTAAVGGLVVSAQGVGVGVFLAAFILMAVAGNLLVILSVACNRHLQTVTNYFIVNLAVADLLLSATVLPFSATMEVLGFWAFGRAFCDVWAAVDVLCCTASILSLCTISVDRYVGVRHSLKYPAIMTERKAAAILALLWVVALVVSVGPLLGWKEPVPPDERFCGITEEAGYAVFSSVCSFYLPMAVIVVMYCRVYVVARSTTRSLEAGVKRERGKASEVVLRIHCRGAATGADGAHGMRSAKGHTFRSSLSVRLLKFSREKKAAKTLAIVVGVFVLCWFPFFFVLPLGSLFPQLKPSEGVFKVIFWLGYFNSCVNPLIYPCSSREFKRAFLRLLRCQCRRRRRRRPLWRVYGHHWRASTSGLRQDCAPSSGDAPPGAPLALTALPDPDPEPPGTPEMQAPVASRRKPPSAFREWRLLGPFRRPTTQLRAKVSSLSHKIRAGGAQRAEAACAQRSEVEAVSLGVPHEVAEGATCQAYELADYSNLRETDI
Briefly: Displacement of [3H]prazosin from human Alpha-1D adrenoceptor expressed in CHO cells. It is filed as cell-based. In outline:
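Membranes ([…], as printed) from CHO cells stably expressing the cloned human α1d subtype were incubated with 0.1–0.4 nM [³H]prazosin and competing drug (1 pM upward) in 50 mM Tris-HCl, pH 7.4, for 30 min at 25 °C. Phentolamine defined non-specific binding. IC50 was converted to Ki by Cheng–Prusoff. Reported as pKi from 2–3 triplicate experiments.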
A general note: Loss of bound radioactivity is the signal in a displacement assay; it reports binding, not function.

The target in experiment [3] is T3, Alpha-1D adrenergic receptor (Rattus norvegicus, UniProt P23944).
T3 sequence (P23944 whole entry): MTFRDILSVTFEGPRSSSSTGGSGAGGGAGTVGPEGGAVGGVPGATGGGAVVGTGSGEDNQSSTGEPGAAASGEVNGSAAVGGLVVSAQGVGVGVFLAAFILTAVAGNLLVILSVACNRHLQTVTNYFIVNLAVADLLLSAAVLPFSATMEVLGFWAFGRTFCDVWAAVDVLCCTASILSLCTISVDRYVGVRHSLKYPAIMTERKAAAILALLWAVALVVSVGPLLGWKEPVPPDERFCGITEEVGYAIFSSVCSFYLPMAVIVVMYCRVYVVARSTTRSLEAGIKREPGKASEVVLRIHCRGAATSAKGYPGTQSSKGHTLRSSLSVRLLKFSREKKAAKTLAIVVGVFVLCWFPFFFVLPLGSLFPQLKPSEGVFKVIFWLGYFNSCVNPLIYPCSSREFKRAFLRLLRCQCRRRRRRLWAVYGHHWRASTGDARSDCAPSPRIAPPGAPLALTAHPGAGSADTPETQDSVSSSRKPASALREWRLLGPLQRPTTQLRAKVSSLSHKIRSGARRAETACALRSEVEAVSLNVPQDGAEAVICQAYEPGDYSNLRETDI
In words: Antagonist activity at Alpha-1D adrenoceptor in Wistar rat thoracic aorta assessed as noradrenaline induced contractions after 30 mins.

The species entered for experiment [4] is Rattus norvegicus. Briefly: Selectivity ratio of EC50 for alpha1A adrenoceptor in Wistar rat vas deferens to EC50 for Alpha-1D adrenoceptor in Wistar rat thoracic aorta. It is filed as tissue-based.
For experiment [5], the species on record is Rattus norvegicus. In words: Selectivity ratio of EC50 for alpha1D adrenoceptor in Wistar rat thoracic aorta to Ki for Alpha-1B adrenoceptor in Wistar rat spleen. It is filed as tissue-based.
The target in experiment [6] is T4, Alpha-1B adrenergic receptor (Rattus norvegicus, UniProt P15823).
T4 sequence (P15823 whole entry): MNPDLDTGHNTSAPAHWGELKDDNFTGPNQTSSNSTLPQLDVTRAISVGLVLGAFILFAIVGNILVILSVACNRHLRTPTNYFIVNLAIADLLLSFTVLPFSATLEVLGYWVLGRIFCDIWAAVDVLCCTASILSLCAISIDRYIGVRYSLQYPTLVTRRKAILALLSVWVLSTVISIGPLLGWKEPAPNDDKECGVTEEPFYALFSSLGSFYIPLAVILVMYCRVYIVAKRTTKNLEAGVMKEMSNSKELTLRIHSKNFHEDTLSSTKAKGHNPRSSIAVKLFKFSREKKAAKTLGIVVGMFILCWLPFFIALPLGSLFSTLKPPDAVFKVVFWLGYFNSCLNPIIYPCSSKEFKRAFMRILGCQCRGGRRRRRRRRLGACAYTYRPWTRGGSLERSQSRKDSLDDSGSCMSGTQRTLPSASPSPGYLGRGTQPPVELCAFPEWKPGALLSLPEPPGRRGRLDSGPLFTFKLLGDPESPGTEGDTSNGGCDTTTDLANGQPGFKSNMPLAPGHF
Briefly: Antagonist activity at Alpha-1B adrenoceptor in Wistar rat spleen assessed as phenylephrine induced contractions after 30 mins. It counts as functional, tissue-based. To be noted: read-out: pA2 (converted). In a few lines: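 Spleen strips from male Wistar rats (275–300 g) were set up in a 20 mL bath of physiological salt solution (pH 7.4, 37 °C, 95% O2/5% CO2) under 1 g tension and equilibrated 2 h. Two cumulative phenylephrine curves were run, each followed by 30 min washing, then 30 min incubation with vehicle or antagonist before a third curve. Values are Schild pA2, or pKB where slopes were nonparallel; 4–6 experiments.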

`COc1ccc(C[C@@H](C)NC[C@@H]2Oc3ccccc3O[C@@H]2C)cc1S(N)(=O)=O`: the Ki in experiment [1] was 31.6 nM; in experiment [2] it was 15.5 nM. Further, the Kb in experiment [3] is 21.4 nM. Besides, the Selectivity ratio was 1 in experiment [4] and 0.8 in experiment [5].

Take `COc1ccc(C[C@@H](C)NCCOc2ccccc2OCc2ccccc2)cc1S(N)(=O)=O`: the Ki in experiment [1] is 2.09 nM; in experiment [2], 0.324 nM. In addition, the figures for the Selectivity ratio in experiment [4] and in experiment [5] were 3 and 4, respectively.

`COc1ccc(C[C@@H](C)NCCOc2ccccc2OC(C)C)cc1S(N)(=O)=O`: the results for the Ki in experiment [1] and in experiment [2] were 1.91 nM and 0.245 nM, respectively. The Kb in experiment [3] is 0.501 nM. Further, the Selectivity ratio in experiment [4] came out at 2; in experiment [5], 3.

As for `COc1ccc(C[C@@H](C)NCCOc2ccccc2OCC(F)(F)F)cc1S(N)(=O)=O`, the Ki in experiment [1] is 5.5 nM; in experiment [2] it was 0.955 nM. Moreover, the figures for the Kb in experiment [6] and in experiment [3] were 1.1 nM and 0.955 nM, respectively. Moreover, the Selectivity ratio in experiment [4] was found to be 4; in experiment [5] it was 1.

With `COc1ccc(C[C@@H](C)NC[C@H]2Oc3ccccc3O[C@H]2C)cc1S(N)(=O)=O`, the Ki was 67.6 nM in experiment [1] and 17.4 nM in experiment [2]. In addition, the Kb in experiment [6] was 30.9 nM; in experiment [3], 60.3 nM. Besides, the values for the Selectivity ratio in experiment [4] and in experiment [5] were 2 and 0.5, respectively.
